Laboratory results as given in ChEMBL document CHEMBL1140433, “Design, synthesis, and evaluation of pharmacological properties of cinnamic derivatives as antiatherogenic agents” (2005).

What was measured:
Format in all cases: functional, Homo sapiens
[1] = tested on: HMEC; experiment: Cytotoxic effect of LDL oxidized by HMEC1 cells at 10 uM by MTT assay expressed as percentage of viability in unstimulated control
Method in brief: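 LDL (100 µg apoB/mL) was first oxidized by HMEC-1 for 6 h in RPMI with 1 µM Cu2+ and compound at 10 µM. This LDL then stayed on serum-starved HMEC-1 for a 24 h pulse. Viability was read by MTT as % of control cells in fresh RPMI without LDL or antioxidant. Mean of four determinations.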

[2] = tested on: HMEC; experiment: Ability to inhibit HMEC1-mediated LDL oxidation at 10 uM evaluated by TBARS formation in the presence of copper; parameters: scale not given: the % may be the effect or the level left
Method in brief: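 Human plasma LDL (100 µg apoB/mL) was incubated with subconfluent HMEC-1 in serum-free RPMI-1640 with 1 µM Cu2+ for 6 h at 37 °C. Cells had been serum-starved for 24 h. Compound was added in DMSO just before oxidation, in duplicate. TBARS in the medium were measured fluorimetrically (Yagi), as % of cell-oxidized LDL without antioxidant. Mean of four determinations.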

[3] = tested on: HMEC; experiment: Ability to inhibit HMEC1-mediated LDL oxidation at 100 uM evaluated by TBARS formation in the absence of copper; parameters: scale not given: the % may be the effect or the level left
[4] = tested on: HMEC; experiment: Ability to inhibit HMEC1-mediated LDL oxidation at 10 uM evaluated by TBARS formation in the absence of copper; parameters: scale not given: the % may be the effect or the level left

SMILES	Activity [1] [%]	Activity [2] [%]	Activity [3] [%]	Activity [4] [%]
CCOP(=O)(O)/C=C/c1ccc(O)c(OC)c1	21.7	52.7		
CCOP(=O)(O)/C=C/c1cc(OC)c(O)c(OC)c1	45	16		
CCOP(=O)(O)/C=C/c1ccc(O)cc1	13.3	101		
COc1ccc(/C=C/C(=O)Nc2ccccn2)cc1OC	20.7	100		
COc1cc(/C=C/C(=O)SCCNC(C)=O)cc(OC)c1O	88.7	12.7	8	18
CCOP(=O)(/C=C/c1cc(OC)c(O)c(OC)c1)OCC	81	13		
COc1cc(/C=C/C(=O)SCCNC(C)=O)ccc1O	69.3	40.3		
CCOP(=O)(/C=C/c1ccc(O)c(OC)c1)OCC	75.7	32.3		
CCOP(=O)(/C=C/c1ccc(O)cc1)OCC	65.3	77.6		
COc1ccc(/C=C/C(=O)SCCNC(C)=O)cc1	21.7	109		
COc1cc(/C=C/C(=O)NCCc2c[nH]c3ccccc23)ccc1O	93.6	9.6		
COc1cccc(/C=C/C(=O)Nc2ccccn2)c1	48.7	61.3		
CC(=O)NCCSC(=O)/C=C/c1ccc(O)cc1	22.6	95.6		
Cc1c(C)c2c(c(C)c1O)CC[C@@](C)(CCC[C@H](C)CCC[C@H](C)CCCC(C)C)O2 [ALPHA-TOCOPHEROL]	29	55		
CC(C)(Sc1cc(C(C)(C)C)c(O)c(C(C)(C)C)c1)Sc1cc(C(C)(C)C)c(O)c(C(C)(C)C)c1 [PROBUCOL]	92	10		
